Laboratory results from paper PMC8530377 (Journal of medicinal chemistry, 2021).

Experiments:
[1] = system: MOR; conditions: cited from earlier work
[2] = biological target: hMOR (human MOR) (Homo sapiens, UniProt P35372); test: biochemical; type: binding
[3] = biological target: hMOR (Gi-1) (Homo sapiens, UniProt P35372); test: cell-based; conditions: for Emax: read-out: Gi-1 Emax
[4] = biological target: hMOR (GoA and GoB) (Homo sapiens, UniProt P35372); test: cell-based; conditions: read-out: Emax at GoA and GoB
Sequence of hMOR (GoA and GoB) (P35372 whole entry): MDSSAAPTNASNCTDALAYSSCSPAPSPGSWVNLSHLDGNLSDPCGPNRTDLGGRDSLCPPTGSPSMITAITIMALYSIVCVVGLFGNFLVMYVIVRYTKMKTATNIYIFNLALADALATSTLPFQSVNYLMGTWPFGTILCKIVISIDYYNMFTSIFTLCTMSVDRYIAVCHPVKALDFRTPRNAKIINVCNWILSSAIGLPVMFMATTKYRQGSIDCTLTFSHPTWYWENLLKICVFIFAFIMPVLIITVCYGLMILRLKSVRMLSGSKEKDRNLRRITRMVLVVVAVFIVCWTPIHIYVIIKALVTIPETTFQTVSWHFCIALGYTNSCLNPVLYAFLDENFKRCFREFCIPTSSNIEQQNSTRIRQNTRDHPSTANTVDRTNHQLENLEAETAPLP

[5] = biological target: hMOR (Gz) (Homo sapiens, UniProt P35372); test: cell-based; conditions: read-out: Emax at Gz
Sequence of hMOR (Gz) (P35372 whole entry): as above

[6] = biological target: hMOR (β-arrestin2) (Homo sapiens, UniProt P35372); test: cell-based; conditions: for Emax: read-out: β-arrestin2 recruitment Emax (BRET)
Sequence of hMOR (β-arrestin2) (P35372 whole entry): as above

[7] = biological target: hMOR (β-arrestin1) (Homo sapiens, UniProt P35372); type: cell-based
Sequence of hMOR (β-arrestin1) (P35372 whole entry): as above

[8] = biological target: murine MOR (Mus musculus, UniProt P42866); test: BRET-based Nb33 recruitment assay, mMOR; type: cell-based; conditions: for Nb33 recruitment efficacy at murine MOR: HEK293-T cells, compared to DAMGO
Sequence of murine MOR (P42866 whole entry): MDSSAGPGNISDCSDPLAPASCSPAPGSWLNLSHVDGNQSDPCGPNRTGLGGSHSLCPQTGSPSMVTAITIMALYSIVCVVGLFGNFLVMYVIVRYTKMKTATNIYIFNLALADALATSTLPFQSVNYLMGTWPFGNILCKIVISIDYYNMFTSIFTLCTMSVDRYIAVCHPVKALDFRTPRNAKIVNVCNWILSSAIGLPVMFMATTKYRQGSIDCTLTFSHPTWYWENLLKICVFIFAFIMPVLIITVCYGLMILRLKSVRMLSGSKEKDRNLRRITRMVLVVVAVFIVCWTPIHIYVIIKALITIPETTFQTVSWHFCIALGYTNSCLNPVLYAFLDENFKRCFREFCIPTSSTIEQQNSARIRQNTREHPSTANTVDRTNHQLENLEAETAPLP

[9] = system: GABAA receptor-mediated IPSCs in VTA neurons; test: Whole cell electrophysiology, evoked IPSCs in VTA neurons of acute brain slices; type: cell-based, rat; conditions: 10 μM; compared to 5 μM DAMGO and 10 μM morphine
[10] = system: DOR; test: BRET Gi-1 activation assay at DOR; type: cell-based
Method in brief: (§1)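 Cells were plated in 6-well dishes (700,000–800,000 cells/well) or 10 cm dishes and transfected 2–4 h later with receptor:Gα-RLuc8:Gβ:Gγ-GFP2 at 1:1:1:1. The next day they were replated on poly-D-lysine 96-well plates (30,000–50,000 cells/well). One day later, in HBSS + 20 mM HEPES pH 7.4 with coelenterazine 400a, cells equilibrated 5 min, then drug 5 min. BRET2 ratio was GFP2 (510 nm)/RLuc8 (395 nm), sixth of six serial reads.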

[11] = system: KOR; test: BRET Gi-1 activation assay at KOR; type: cell-based
Method in brief: as §1

[12] = biological target: hMOR (Homo sapiens, UniProt P35372); test: cell-based
Sequence of hMOR (P35372 whole entry): as the sequence (P35372 whole entry) above

[13] = system: MOR KO, KOR KO and DOR KO mice; test: 55 °C tail withdrawal antinociception in opioid receptor knock-out mice; type: in vivo, mouse; conditions: 10 mg/kg, sc, relative to WT
[14] = system: mice; test: Respiratory rate, CLAMS; type: in vivo, mouse
[15] = system: mice; test: Locomotor effect, CLAMS; type: in vivo, mouse
[16] = system: C57BL/6J mice; conditions: mouse, in vivo
[17] = system: C57BL/6J mice; conditions: sc; cited from earlier work
[18] = 45 mg/kg, sc (15-fold antinociceptive ED50)

Sequence of hMOR (Gi-1) (P35372 whole entry): as above
Sequence of hMOR (human MOR) (P35372 whole entry): as above

Row | SMILES | Nb33 recruitment efficacy (literature) [1] | Ki [2] | Emax [3] | Emax [4] | Emax [5] | β-arrestin2 recruitment (BRET), words [6] | Emax [6] | β-arrestin1 recruitment (BRET), words [7] | Nb33 recruitment efficacy at murine MOR [8] | mean inhibition of evoked IPSCs [9] | place conditioning (CPP/CPA) [16] | further results
1 | C[C@@H](Cc1ccsc1)NC(=O)NC[C@H](Cc1ccc(O)cc1)N(C)C [PZM21] | 38% | – | – | – | – | – | – | – | – | – | – | –
2 | CC[C@@H]1CN2CC[C@@]3(O)C(=Nc4cccc(-c5ccccc5)c43)[C@@H]2C[C@@H]1/C(=C\OC)C(=O)OC [Compound 4, Methyl(E)-2-((2S,3S,7aS,12bS)-3-ethyl-7a-hydroxy-8-phenyl-1,2,3,4,6,7,7a,12b-octahydroindolo[2,3-a]quinolizin-2-yl)-3-methoxyacrylate] | – | 15 to 17 nM | 60 to 70% | 63 to 75% | 79 to 86% | not measurable | < 10% | failed to show recruitment | 15–18% | smaller | – | –
3 | CC[C@@H]1CN2CC[C@@]3(O)C(=Nc4cccc(-c5ccoc5)c43)[C@@H]2C[C@@H]1/C(=C\OC)C(=O)OC [Compound 6 (SC13), Methyl(E)-2-((2S,3S,7aS,12bS)-3-ethyl-8-(furan-3-yl)-7a-hydroxy-1,2,3,4,6,7,7a,12b-octahydroindolo[2,3-a]quinolizin-2-yl)-3-methoxyacrylate] | – | – | 60 to 70% | 63 to 75% | 79 to 86% | not measurable | < 10% | failed to show recruitment | – | smaller | no signs of CPP or CPA | EC50 [3]: 145 nM; fold lower potency at DOR versus MOR, Gi-1 activation [10]: ~ 100 fold; fold lower potency at KOR versus MOR, Gi-1 activation [11]: ~ 100 fold; EC50 [12]: 730 nM; EC50 [8]: 12 nM; antinociception in MOR KO mice [13]: significantly reduced; antinociception in KOR KO mice ([13]; p = 0.058): remained intact; antinociception in DOR KO mice ([13]; p = 0.13): remained intact; respiratory effects (breath rate) [14, 18]: no statistically significant respiratory effects; locomotor effect [15, 18]: no hyperlocomotion
4 | CN1CC[C@]23c4c5ccc(O)c4O[C@H]2[C@@H](O)C=C[C@H]3[C@H]1C5 [morphine, reference compound] | – | – | – | – | – | – | – | – | – | – | showed CPP | respiratory effects (breath rate) ([14]; 30 mg/kg, sc): significant respiratory depression for 60 min; locomotor effect ([15]; 10 and 30 mg/kg, sc (5-fold and 15-fold ED50)): hyperlocomotion effects; antinociception ED50 (95% CI), literature [17]: 2.48 (1.57–3.87) mg/kg
5 | CC[C@@H]1CN2CC[C@@]3(O)C(=Nc4cccc(C)c43)[C@@H]2C[C@@H]1/C(=C\OC)C(=O)OC [Compound 5, Methyl(E)-2-((2S,3S,7aS,12bS)-3-ethyl-7a-hydroxy-8-methyl-1,2,3,4,6,7,7a,12b-octahydroindolo[2,3-a]quinolizin-2-yl)-3-methoxyacrylate] | – | 15 to 17 nM | 60 to 70% | 63 to 75% | 79 to 86% | not measurable | < 10% | failed to show recruitment | 15–18% | smaller | – | –
6 | COc1ccsc1CNCC[C@@]1(c2ccccn2)CCOC2(CCCC2)C1 [TRV130] | 42% | – | – | – | – | – | – | – | – | – | – | –
